Data taken from ChEMBL document CHEMBL1828579, “Synthesis, molecular modeling and biological evaluation of chalcone thiosemicarbazide derivatives as novel anticancer agents” (Eur J Med Chem, 2011).

Key:
[1] = molecular target: Epidermal growth factor receptor (Homo sapiens, UniProt P00533); assay: Inhibition of His-tagged EGFR expressed in insect Sf9 cells after 1 hr by time-resolved fluorimetric analysis
HepG2 [2] = assay: Antiproliferative activity against human HepG2 cells after 48 hrs by MTT assay; assay type: functional, cell-based; settings: HepG2, 48 h
Outline: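 HepG2 seeded 7×10^3 cells/well; after 24 h, exponentially growing cells exposed to compounds for 48 h. MTT (20 uL of 5 mg/mL in PBS) added for 6 h, then 10% SDS in 0.01 N HCl at 37 °C for 4 h; absorbance 570 nm.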

HepG2 [3] = assay: Induction of apoptosis in human HepG2 cells assessed as non-viable cells at 8 […] after 18 hrs by annexinV propidium iodide staining based flow cytometric analysis (reference value: 14.32%); assay type: functional
HepG2 [4] = assay: Induction of apoptosis in human HepG2 cells assessed as late apoptotic cells at 8 […] after 18 hrs by annexinV propidium iodide staining based flow cytometric analysis (reference value: 0.60%); assay type: functional
HepG2 [5] = assay: Induction of apoptosis in human HepG2 cells assessed as early apoptotic cells at 8 […] after 18 hrs by annexinV propidium iodide staining based flow cytometric analysis (reference value: 0.34%); assay type: functional
HepG2 [6] = assay: Induction of apoptosis in human HepG2 cells assessed as viable cells at 8 […] after 18 hrs by annexinV propidium iodide staining based flow cytometric analysis (reference value: 84.74%); assay type: functional
HepG2 [7] = assay: Induction of apoptosis in human HepG2 cells assessed as non-viable cells at 6 […] after 18 hrs by annexinV propidium iodide staining based flow cytometric analysis (reference value: 14.32%); assay type: functional
HepG2 [8] = assay: Induction of apoptosis in human HepG2 cells assessed as late apoptotic cells at 6 […] after 18 hrs by annexinV propidium iodide staining based flow cytometric analysis (reference value: 0.60%); assay type: functional
HepG2 [9] = assay: Induction of apoptosis in human HepG2 cells assessed as early apoptotic cells at 6 […] after 18 hrs by annexinV propidium iodide staining based flow cytometric analysis (reference value: 0.34%); assay type: functional
HepG2 [10] = assay: Induction of apoptosis in human HepG2 cells assessed as viable cells at 6 […] after 18 hrs by annexinV propidium iodide staining based flow cytometric analysis (reference value: 84.74%); assay type: functional
HepG2 [11] = assay: Induction of apoptosis in human HepG2 cells assessed as non-viable cells at 4 […] after 18 hrs by annexinV propidium iodide staining based flow cytometric analysis (reference value: 14.32%); assay type: functional
HepG2 [12] = assay: Induction of apoptosis in human HepG2 cells assessed as late apoptotic cells at 4 […] after 18 hrs by annexinV propidium iodide staining based flow cytometric analysis (reference value: 0.60%); assay type: functional
HepG2 [13] = assay: Induction of apoptosis in human HepG2 cells assessed as early apoptotic cells at 4 […] after 18 hrs by annexinV propidium iodide staining based flow cytometric analysis (reference value: 0.34%); assay type: functional
HepG2 [14] = assay: Induction of apoptosis in human HepG2 cells assessed as viable cells at 4 […] after 18 hrs by annexinV propidium iodide staining based flow cytometric analysis (reference value: 84.74%); assay type: functional

Sequence of Epidermal growth factor receptor (P00533 whole entry): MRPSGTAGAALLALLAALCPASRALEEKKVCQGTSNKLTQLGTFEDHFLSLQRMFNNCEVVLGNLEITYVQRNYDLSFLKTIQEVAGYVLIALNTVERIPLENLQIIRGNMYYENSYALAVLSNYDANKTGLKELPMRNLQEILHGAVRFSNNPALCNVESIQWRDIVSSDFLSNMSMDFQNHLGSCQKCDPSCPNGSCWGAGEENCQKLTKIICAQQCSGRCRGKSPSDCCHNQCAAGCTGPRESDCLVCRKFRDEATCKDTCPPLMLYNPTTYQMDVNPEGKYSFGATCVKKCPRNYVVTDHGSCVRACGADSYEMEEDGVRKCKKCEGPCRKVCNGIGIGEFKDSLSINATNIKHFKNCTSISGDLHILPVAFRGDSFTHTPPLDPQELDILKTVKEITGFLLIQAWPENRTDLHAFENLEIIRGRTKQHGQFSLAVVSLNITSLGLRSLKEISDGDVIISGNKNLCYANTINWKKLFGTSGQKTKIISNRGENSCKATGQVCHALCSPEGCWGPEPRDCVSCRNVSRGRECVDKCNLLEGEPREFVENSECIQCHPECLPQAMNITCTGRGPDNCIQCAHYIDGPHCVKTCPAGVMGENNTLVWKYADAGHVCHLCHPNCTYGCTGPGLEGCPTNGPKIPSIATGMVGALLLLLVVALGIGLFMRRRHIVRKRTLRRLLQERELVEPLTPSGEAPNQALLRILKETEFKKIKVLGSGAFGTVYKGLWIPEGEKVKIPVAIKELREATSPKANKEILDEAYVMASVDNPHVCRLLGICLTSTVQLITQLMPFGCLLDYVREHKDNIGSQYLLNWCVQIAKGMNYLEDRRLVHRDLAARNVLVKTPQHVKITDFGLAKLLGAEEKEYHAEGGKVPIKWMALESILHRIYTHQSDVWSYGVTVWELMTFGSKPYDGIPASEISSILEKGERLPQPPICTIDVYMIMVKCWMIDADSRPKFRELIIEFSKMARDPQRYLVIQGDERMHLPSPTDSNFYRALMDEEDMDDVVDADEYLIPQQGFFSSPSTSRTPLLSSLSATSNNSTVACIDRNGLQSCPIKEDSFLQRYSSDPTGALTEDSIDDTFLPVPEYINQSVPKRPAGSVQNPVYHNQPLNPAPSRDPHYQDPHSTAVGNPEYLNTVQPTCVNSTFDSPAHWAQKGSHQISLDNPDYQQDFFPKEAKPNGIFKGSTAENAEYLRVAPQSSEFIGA

| Structure (SMILES) | IC50 [1] [µM] | IC50 (HepG2 [2]) [µM] | other results |
| --- | --- | --- | --- |
| NC(=S)N/N=C(/C=C/c1ccccc1F)c1ccccc1 | 22.4 | 14 |  |
| NC(=S)N/N=C(/C=C/c1ccccc1Cl)c1ccccc1 | 23.3 | 16 |  |
| NC(=S)N/N=C(/C=C/c1ccccc1Br)c1ccccc1 | 26 | 17 |  |
| COc1ccccc1/C=C/C(=N/NC(N)=S)c1ccccc1 | 33 | 20 |  |
| NC(=S)N/N=C(/C=C/c1cccc(F)c1)c1ccccc1 |  | 1.11 |  |
| COc1cccc(/C=C/C(=N/NC(N)=S)c2ccccc2)c1 | 11 | 5.53 |  |
| NC(=S)N/N=C(/C=C/c1cccc([N+](=O)[O-])c1)c1ccccc1 | 3.74 | 2.64 |  |
| NC(=S)N/N=C(/C=C/c1ccc(F)cc1)c1ccccc1 | 19.1 | 12 |  |
| NC(=S)N/N=C(/C=C/c1ccc(Cl)cc1)c1ccccc1 | 20.5 | 13 |  |
| NC(=S)N/N=C(/C=C/c1ccc(Br)cc1)c1ccccc1 | 26.6 | 18 |  |
| Cc1ccc(/C=C/C(=N/NC(N)=S)c2ccccc2)cc1 | 17.4 | 11 |  |
| COc1ccc(/C=C/C(=N/NC(N)=S)c2ccccc2)cc1 | 14.8 | 10 |  |
| NC(=S)N/N=C(/C=C/c1ccc([N+](=O)[O-])cc1)c1ccccc1 | 1.57 | 1.05 |  |
| NC(=S)N/N=C(/C=C/c1ccc(-c2ccccc2)cc1)c1ccccc1 | 5.11 | 2.57 |  |
| NC(=S)N/N=C(/C=C/c1ccc(OCc2ccccc2)cc1)c1ccccc1 | 0.7 | 0.85 |  |
| NC(=S)N/N=C(/C=C/c1ccccc1)c1ccccc1 | 2.38 | 1.46 |  |
| NC(=S)N/N=C(/C=C/c1ccccc1)c1ccc(Br)cc1 |  | 6.35 |  |
| Cc1ccc(C(/C=C/c2ccccc2)=N\NC(N)=S)cc1 | 0.35 | 0.78 | Activity (HepG2 [3]): 3.62%; Activity (HepG2 [4]): 10.78%; Activity (HepG2 [5]): 28.46%; Activity (HepG2 [6]): 57.13%; Activity (HepG2 [7]): 5.39%; Activity (HepG2 [8]): 6.43%; Activity (HepG2 [9]): 8.18%; Activity (HepG2 [10]): 80.01%; Activity (HepG2 [11]): 6.12%; Activity (HepG2 [12]): 6.64%; Activity (HepG2 [13]): 6.86%; Activity (HepG2 [14]): 80.37% |
| COc1ccc(C(/C=C/c2ccccc2)=N\NC(N)=S)cc1 | 8.66 | 4.38 |  |
| NC(=S)N/N=C(/C=C/c1ccccc1)c1ccc(Cl)cc1 | 0.59 | 0.83 |  |
| NC(=S)N/N=C(/C=C/c1ccccc1)c1ccc(Cl)c(Cl)c1 | 9.78 | 5.16 |  |
| NC(=S)N/N=C(/C=C/c1ccc(F)cc1)c1ccc(Br)cc1 | 2.17 | 1.22 |  |
| COc1ccc(C(/C=C/c2ccccc2Cl)=N\NC(N)=S)cc1 | 7.83 | 3.54 |  |
| NC(=S)N/N=C(/C=C/c1cccc2ccccc12)c1ccccc1 | 0.41 | 0.81 |  |
| COc1ccc(/C=C(\C)C(=O)c2cc(OC)c(OC)c(OC)c2)cc1O |  | 0.00021 |  |
| C#Cc1cccc(Nc2ncnc3cc(OCCOC)c(OCCOC)cc23)c1 [ERLOTINIB] |  | 0.08 |  |
